Legend:
A2780 = assay: Concentration of compound to inhibit the growth of human A2780 ovarian carcinoma cells(in vitro); type: functional, cell-based
B16 = assay: Concentration inducing 20% mitotic index for mitotic block in murine B16 melanoma cells; type: functional, Mus musculus
How it was run: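 B16 melanoma cells were treated in culture, and mitotic index was measured by a method adapted from earlier work. The value is the drug concentration giving a 20% mitotic index.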

Mus musculus [1] = assay: % T/C(is ratio of median survival time in the group receiving the optimal dose to median survival time in the vehicle control group X 100.) is measured in B16 melanoma cells at the dose of 50 ng/kg on the days 1 and 3(experiment 1); type: functional
How it was run: (§1)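 B6D2F1 mice bearing intraperitoneally implanted B16 melanoma (method adapted from earlier work); test agent given iv on days 1 and 3, optimal total dose reported in ng/kg. %T/C = median survival time of the optimal-dose group divided by median survival time of the vehicle control group × 100. Values are individual results from two separate experiments.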

Mus musculus [2] = assay: % T/C(is ratio of median survival time in the group receiving the optimal dose to median survival time in the vehicle control group X 100.) is measured in B16 melanoma cells at the dose of 50 ng/kg on the days 1 and 3(experiment 2); type: functional; how it was run: as §1
Mus musculus [3] = assay: % T/C was measured in B6D2F1 mice bearing ip-implanted B16 melanoma cells at the dose of 100n g/kg on the days 1 and 3; type: functional
How it was run: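 B6D2F1 mice bearing intraperitoneally implanted B16 melanoma received compound iv on days 1 and 3, with the total dose stated. %T/C = median survival time at the optimal dose ÷ median survival time of vehicle-treated controls × 100. The method was adapted from earlier work.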

With `CC(=O)O[C@H]1C(=O)[C@]2(C)C=CC3OC[C@@]3(OC(C)=O)C2[C@H](OC(=O)c2ccccc2)[C@]2(O)CC(OC(=O)[C@H](O)[C@@H](NC(=O)OC(C)(C)C)c3ccccc3)=C(C)C1C2(C)C` (some centres undefined) the IC50 (A2780) was 1.2 nM, the “Concentration giving 20% mitotic index” value (B16) was 10 nM and the T/C (Mus musculus [1]) was 181%. It also gave a T/C (Mus musculus [2]) of 181%.
For `CC(=O)O[C@@]12COC1C[C@@H]1C[C@@]13C(=O)[C@H](O)C1C(C)=C(OC(=O)[C@H](O)[C@@H](NC(=O)OC(C)(C)C)c4ccccc4)C[C@@](O)([C@@H](OC(=O)c4ccccc4)C23)C1(C)C` (some centres undefined), the IC50 (A2780) was 1.9 nM, the “Concentration giving 20% mitotic index” value (B16) was 7 nM and the T/C (Mus musculus [1]) was 184%. The T/C (Mus musculus [2]) was 210%.
For `CC(=O)O[C@H]1C(=O)[C@]23C[C@H]2CC2OC[C@@]2(OC(C)=O)C3[C@H](OC(=O)c2ccccc2)[C@]2(O)CC(OC(=O)[C@H](O)[C@@H](NC(=O)NC(C)(C)C)c3ccccc3)=C(C)C1C2(C)C` (some centres undefined), the IC50 (A2780) was 0.6 nM, the “Concentration giving 20% mitotic index” value (B16) was 10 nM and the T/C (Mus musculus [1]) was 213%. The T/C (Mus musculus [2]) was 225%.
With `CC(=O)O[C@@]12CO[C@@H]1C[C@H](O)[C@@]1(C)C(=O)[C@H](O)C3=C(C)[C@@H](OC(=O)[C@H](O)[C@@H](NC(=O)OC(C)(C)C)c4ccccc4)C[C@@](O)([C@@H](OC(=O)c4ccccc4)[C@H]21)C3(C)C.O.O.O` [DOCETAXEL] the IC50 (A2780) was 1.8 nM, the “Concentration giving 20% mitotic index” value (B16) was 15 nM and the T/C (Mus musculus [3]) was 177%.
`CC(=O)O[C@H]1C(=O)[C@]2(C)C=CC3OC[C@@]3(OC(C)=O)C2[C@H](OC(=O)c2ccccc2)[C@]2(O)CC(OC(=O)[C@H](O)[C@@H](NC(=O)NC(C)(C)C)c3ccccc3)=C(C)C1C2(C)C` (some centres undefined) was tested, and the IC50 (A2780) was 0.5 nM, the “Concentration giving 20% mitotic index” value (B16) was 10 nM and the T/C (Mus musculus [1]) was 232%. For the same compound, the T/C (Mus musculus [2]) was 241%.

From ChEMBL document CHEMBL1130131, “12,13-isotaxanes: synthesis of new potent analogs and X-ray crystallographic confirmation of structure” (J Med Chem, 1997)
